Laboratory results as given in PMC3924180 (Analytical chemistry, 2013).

Key:
[1] = system: protein tyrosine phosphatase (PTP); assay: Single cell phosphatase activity assay; assay type: cell-based, human; settings: BEAS-2B cells pretreated with the inhibitor; abstract
How it was run: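 BEAS-2B cells grown in KGM on glass-coverslip chambers, kept at 37 °C under warm ECB (HEPES buffer, pH 7.4). Microinjected with fluorescent phosphopeptide substrate pTS13 and laser-lysed after 60 s. Contents were electrokinetically loaded and separated by CE-LIF in borate/SDS/NaCl, pH 7.4. Dephosphorylation was taken as the […] peak area over the combined pTS13 + TS13 areas. Treated and untreated cells were compared by bootstrapping (10,000 samples).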

[2] = system: protein tyrosine phosphatase (PTP); assay: Single cell phosphatase activity assay; assay type: cell-based, human; settings: primary hAECs pre-incubated with the inhibitor; abstract

Compound	inhibition relative to PTP activity in untreated controls [1] [%]	median PTP inhibition [2] [%]
O=C1C=Cc2ccccc2C1=O [1,2-naphthoquinone]	100	87
[Zn+2] [Zn^2+]	69	88
pervanadate	76	91
